Arr AP2 block: blocks beta-arrestin peptide binding to AP2 adaptin; FITC-arrestin peptide / GST-AP2 beads, flow cytometry; AP2 beta2 appendage carries R879A mutation; inhibition, % at 10 µM; 340,000 tested, 0.31% active; AID 504490;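 active means inhibition above a set limit, near 3 SD of compounds lacking own fluorescence, cut at about 54% in these data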;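 further: plate controls were DMSO wells for no effect and 5 µM unlabelled arrestin peptide for full effect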
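System: GST-tagged AP2 beta2-adaptin appendage (R879A) on 4 µm glutathione beads / Reagent: FITC-arrestin peptide, 50 nM / Detection: HyperCyt-sampled flow cytometry, FL1 channel, ex 488/em 535 nm / Timing: 12 min plus 1 h, RT / Buffer or medium: PBS plus Tween 20 (0.05%) and BSA (0.1%)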
ABCB6 inh 2: human ABCB6 transporter inhibition; AID 602162; fluorescence ratio to DMSO, % at 10 µM; K562-ABCB6 porphyrin accumulation, flow cytometry, 1 h; hits give low values; 360,000 tested, 0.19% active; Q9NP58;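 active means fluorescence ratio to DMSO below 75%, the collection mean minus 3 SD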;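 further: signal is porphyrin accumulated inside mitochondria; 100% equals median channel fluorescence of DMSO control wells; lower ratio means ABCB6 inhibition with less porphyrin fluorescence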
Target sequence (Q9NP58 whole entry, looked up): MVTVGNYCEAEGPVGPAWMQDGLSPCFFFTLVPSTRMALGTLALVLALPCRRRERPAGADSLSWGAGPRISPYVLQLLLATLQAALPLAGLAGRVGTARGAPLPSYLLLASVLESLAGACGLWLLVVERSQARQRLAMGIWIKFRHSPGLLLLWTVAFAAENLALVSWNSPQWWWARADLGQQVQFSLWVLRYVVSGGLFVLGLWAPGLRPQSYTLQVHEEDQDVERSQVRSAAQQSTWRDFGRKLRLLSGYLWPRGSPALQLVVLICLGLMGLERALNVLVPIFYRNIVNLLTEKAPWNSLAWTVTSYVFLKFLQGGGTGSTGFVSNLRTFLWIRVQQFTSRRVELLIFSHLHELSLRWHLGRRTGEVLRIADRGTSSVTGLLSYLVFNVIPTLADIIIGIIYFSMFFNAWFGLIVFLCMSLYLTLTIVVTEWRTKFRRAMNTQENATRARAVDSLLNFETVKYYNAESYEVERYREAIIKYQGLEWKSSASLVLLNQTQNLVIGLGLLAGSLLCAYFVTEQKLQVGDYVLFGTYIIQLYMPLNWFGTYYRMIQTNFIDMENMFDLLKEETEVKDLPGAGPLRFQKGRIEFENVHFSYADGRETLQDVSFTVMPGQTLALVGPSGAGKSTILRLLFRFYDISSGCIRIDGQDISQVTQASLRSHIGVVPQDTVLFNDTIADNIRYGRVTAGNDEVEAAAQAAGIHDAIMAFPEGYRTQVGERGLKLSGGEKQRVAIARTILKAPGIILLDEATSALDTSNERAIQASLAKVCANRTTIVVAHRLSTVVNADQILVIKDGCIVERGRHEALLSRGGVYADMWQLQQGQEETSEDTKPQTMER
Myeloid diff MLP: myeloid differentiation induction | ER-HoxA9 myeloid progenitors, lysozyme-GFP differentiation, flow cytometry | calls only at 10 µM | 360,000 tested, 1% active;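 active means normalized GFP-positive differentiation at or above the plate's own cutoff, the solvent-only control mean plus 3 SD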;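 further: cells exposed to compound for four days before flow analysis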
Granule exo inh: lytic granule exocytosis inhibition; 360,000 tested, 0.66% active; inhibition, % at 10 µM; TALL-104 LAMP-1 surface exposure, flow cytometry; cells stimulated with thapsigargin and PMA;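 active means inhibition above about 55%, limit read from the data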
ATG4B inhibitor: ATG4B (human) cysteine protease inhibition; Q9Y4P1; ATG4B cleavage of LC3-PLA2, NBD-HPC fluorescence, 1 h; inhibition, % at 8.33 µM; 340,000 tested, 0.51% active; AID 504462; in the data active means inhibition above about 40%
CendR NRP1 mod: alters CendR peptide binding to human NRP-1; FAM-RPARPAR peptide binding to NRP-1, fluorescence polarization; inhibition, % at 25 µM; 360,000 tested, 0.85% active; AID 602438;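 active means inhibition or corrected inhibition above about 18%, plus a signal ratio from 0.5 to 1.5, limit read from the data, passing the limit was not always enough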
An asterisk follows results filed as active; i = inactive; ? = inconclusive; · = not tested or not shown; + = active, no number; ! = repeats disagree. In the library only some 3.3% were active in any assay of this set; here they are far more common.

SMILES	Arr AP2 block	ABCB6 inh 2	Myeloid diff MLP	Granule exo inh	ATG4B inhibitor	CendR NRP1 mod
Oc1ccc(Nc2ncnc3c2oc2ccccc23)cc1	6	110	i	0	-1	-3
Cc1cc(Br)ccc1SCC(=O)OCC(=O)c1c(N)n(C)c(=O)n(C)c1=O	-4	97	+	-3	-5	-3
CCOc1ccc(CNS(=O)(=O)c2c(C(=O)N3CCCC3)c(C)n(C)c2C)cc1OC	17	99	i	0	10	0
Cc1nonc1NC(=O)CSc1nc2c(C)cccc2cc1C#N	1	171	+	0	1	-11
Cc1c(CC(=O)O)c(=O)oc2c(C)c(OCc3nn[nH]n3)ccc12	2	491	+	2	1	14
CC(C)(C)[C@H]1CCC(=O)N([C@H](CSc2ccccc2)Cc2ccccc2)CC1	-5	95	i	-6	-2	16
CN1CCCC(OC(=O)c2cccc(Cl)c2)C1 (stereo unspecified)	9	90	i	-6	-2	30*
CC1=C(C(=O)N2CCOCC2)CC(CC(=O)NCCc2ccccn2)C(=O)N1Cc1ccccc1 (stereo unspecified)	·	100	i	1	·	26*
Cc1ccc(S(=O)(=O)N2CCC(=O)N(C(COCc3cccc(C)c3)C(C)C)CC2)cc1 (stereo unspecified)	-4	100	i	-15	-6	24*
C(=C/c1nccc2c1[nH]c1ccccc12)/c1ccc2c(c1)OCO2	0	175	+	31	2	-26
COc1ccc(N2CCN(C3CCCN(C(=O)CN4CCCC4=O)C3)CC2)cc1 (stereo unspecified)	-7	97	i	-2	-2	-3
CN(C)c1ccc(C(=O)OCC(=O)Nc2ccc(S(N)(=O)=O)cc2)cc1	8	94	i	-8	3	39*
NC(=O)CC(NC(=O)c1ccccc1)c1ccc(NCc2ccccc2)c([N+](=O)[O-])c1 (stereo unspecified)	22	96	i	2	-11	-10
COC(=O)c1ccc(NS(=O)(=O)c2cc(-c3cc(C)no3)ccc2OC)cc1	-9	99	?	36	-1	-15
CCC(=O)Nc1nc(C)c(Oc2ccccc2)c(=O)[nH]1	-3	98	?	0	-4	24*
CC(=O)Oc1ccc(/C=N/NC(=O)c2ccc(N(C)S(=O)(=O)c3ccccc3)cc2)cc1	-11	101	i	94*	9	4
COc1ccc(NC(=O)c2cc(S(=O)(=O)Nc3ccc(OC)cc3)cs2)cc1	-12	95	i	1	-1	0
Cc1ccc(S(=O)(=O)N2CCCCC2)cc1NC(=O)CSCC(=O)O	14	95	i	-2	-2	59*
CCn1cc(C(=O)NCC(=O)NCCCN2CCOCC2)c(=O)c2cc3c(cc21)OCO3	-17	99	i	0	9	6
CCOc1ccc(C(C)=O)cc1NC(=O)/C=C\C(=O)O	-7	102	i	-5	3	-1
C#CCCOC(=O)N1C2=NC(C(=O)OC)=C(C(=O)OC)[C@@H]3N(C)c4ccccc4[C@]23C[C@H]1CO	-4	92	i	7	-2	26*
CCCCCCC[C@@H](C/C=C/CCC(=O)N(C)C/C(=C/Cl)C/C(=C\C(=O)N1CC(OC)=CC1=O)OC)OC	-7	106	i	2	3	-48
Cc1ccc(S(=O)(=O)N2CCOCC2)cc1NC(=O)COC(=O)c1cnc(Cl)c(Cl)c1	1	93	i	-2	-5	-8
Cc1ccc(-n2nnnc2Sc2nc([N+](=O)[O-])nn2C)c(C)c1	-8	100	i	-2	-3	-6
CCc1ccc2c(c1)cc(CN(C(=S)Nc1ccccc1)C1CC1)c1nnnn12	44	98	i	-3	1	-7
SMILES	Arr AP2 block	ABCB6 inh 2	Myeloid diff MLP	Granule exo inh	ATG4B inhibitor	CendR NRP1 mod
Cc1ccc2[nH]c3c(=O)n(CC(=O)Nc4ccccc4N4CCN(C)CC4)ncc3c2c1	25	103	i	17	3	4
C=C1CCN([C@@H](CC(C)C)C(=O)NCc2ccccc2)S(=O)(=O)c2ccccc21	20	97	i	2	-12	27*
Cn1c(N)c(C(=O)COC(=O)CCc2ccccc2)c(=O)n(C)c1=O	9	469	+	-2	-8	-5
COc1ccc([N+](=O)[O-])cc1NC(=O)c1cn(-c2ccc(C)c(C)c2)c(=O)c2ccccc12	4	103	i	-2	2	-1
CCN1C(=O)N[C@@H](c2ccccc2)[C@@H](C(=O)OC)[C@H]1C	-3	94	i	-11	-4	22
CC(/C=C/c1ccc(N(C)C)cc1)=N\N=C(/N)SC1CC(=O)N(c2ccc(C(=O)O)cc2)C1=O (stereo unspecified)	-5	108	+	3	1	-154
COC(=O)CCCC1=CC2=CC(=O)C(C)(OC(=O)c3cccs3)C(=O)C2=CN1Cc1ccco1 (stereo unspecified)	16	91	i	8	-5	14
CC1(Cc2ccc(F)c(Cl)c2)C(=O)Nc2c(Cl)cccc21 (stereo unspecified)	·	110	i	-8	·	25*
CCOC(=O)c1cc2c(=Cc3ccc(N(C)C)cc3)c3ccccc3n2[n+]1C	13	739	·	67*	22	-74
CCCc1nc(SCC(=O)Nc2cc(C)on2)c2ccccc2n1	0	99	i	1	1	2
Cc1nn(-c2ccccc2)c(N2CCCC2)c1/C=N/NC(=O)c1cccc(S(=O)(=O)Nc2ccc(Cl)cc2)c1	40	95	+	0	17	-12
COc1ccc(N2CS(=O)CC2=O)cc1 (stereo unspecified)	2	105	i	14	-1	27*
Cc1ccn(CCC(=O)NC2CC(C)(C)Cc3c2cnn3-c2ccccc2C)n1 (stereo unspecified)	6	101	i	3	-9	11
O=C(C1CCN(S(=O)(=O)c2ccc(Cl)s2)CC1)N1CCN(c2ccccc2)CC1	-11	95	i	3	-8	28*
COC(=O)C1=C(CS(=O)(=O)c2cc(OC)ccc2OC)NC(=O)NC1c1ccc(O)c(OC)c1 (stereo unspecified)	6	98	i	-3	0	20*
CC(=O)C1=C(O)C(=O)N(CCCn2ccnc2)C1c1ccc(Br)cc1 (stereo unspecified)	12	192	+	2	-15	-11
CC(=O)Nc1ccccc1-c1nc2cc(C#N)c(C#N)cc2[nH]c1=O	0	97	i	-5	-8	-2
CCOc1ccc(NC(=O)CCn2c(=O)[nH]c3ccsc3c2=O)cc1	22	97	i	-7	-8	2
Cc1ccnn1CC(=O)N/N=C/c1cccs1	32	103	i	-6	6	2
COC(=O)c1cc2ccc(OC)c(OC)c2c(=O)s1	-2	94	i	-1	1	27*
CC1(c2ccccc2)NC(=O)N(CC(=O)Nc2ccc(Cl)c(S(=O)(=O)N3CCCCC3)c2)C1=O (stereo unspecified)	-10	98	+	-2	-7	4
